TAAR1 antagonist = human TAAR1 antagonists, primary screen, Fluo-8 calcium fluorescence, CHO RD-HGA16 cells; 1.5% of 360,000 active; inhibition, % at 3 µM; Trace amine-associated receptor 1 (Homo sapiens), Q96RJ0; antagonist; AID 624466, 2012;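 active = inhibition above a per-plate cutoff, the mean inhibition of test compounds on that plate plus 3 SD, cut at about 49% in these data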
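Test system: hTAAR1-expressing CHO RD-HGA16 cells, Gα16-coupled; Probe or stimulus: EC80 β-phenethylamine stimulus; Compound dosing: single nominal final test compound concentration of 3 µM; Timing: 140 s kinetic read after compound, 140 s after agonist; Signal: Fluo-8 calcium-sensitive fluorescence; Measure: % inhibition of agonist calcium response; Controls: DMSO and EC80 PEA controls.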
TAAR1 agonist = human TAAR1 agonists, primary screen, Fluo-8 calcium fluorescence, CHO RD-HGA16 cells | activation, % at 3 µM | AID 624467, 2012 | Trace amine-associated receptor 1 (Homo sapiens), Q96RJ0 | vehicle wells 0%, saturating PEA agonist 100% | 0.99% of 360,000 active;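 active = activation above the mean activation of all test compounds in the run plus 3 SD, cut at about 38% in these data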
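System: CHO RD-HGA16 cells carrying human TAAR1 plus Gα16; Incubation: 17-24 h seeding, 75 min 37 °C dye, 30 min RT; Measured by: Fluo-8 fluorescence, 5 s baseline then 140 s kinetic read; Control set: DMSO and PEA EC100; Replication: single well for each compound.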
OX1R antag-1 = antagonists of human orexin 1 receptor (OX1R); Orexin/Hypocretin receptor type 1 (Homo sapiens), O43613; OX1R-expressing cells, FRET antagonist read-out; inhibition, % at 6.6 µM; 1.8% of 330,000 active; in the data active = inhibition mostly above about 38%, no sharp cut-off; inactive = mostly below about 40%
Target sequence (O43613 whole entry, looked up): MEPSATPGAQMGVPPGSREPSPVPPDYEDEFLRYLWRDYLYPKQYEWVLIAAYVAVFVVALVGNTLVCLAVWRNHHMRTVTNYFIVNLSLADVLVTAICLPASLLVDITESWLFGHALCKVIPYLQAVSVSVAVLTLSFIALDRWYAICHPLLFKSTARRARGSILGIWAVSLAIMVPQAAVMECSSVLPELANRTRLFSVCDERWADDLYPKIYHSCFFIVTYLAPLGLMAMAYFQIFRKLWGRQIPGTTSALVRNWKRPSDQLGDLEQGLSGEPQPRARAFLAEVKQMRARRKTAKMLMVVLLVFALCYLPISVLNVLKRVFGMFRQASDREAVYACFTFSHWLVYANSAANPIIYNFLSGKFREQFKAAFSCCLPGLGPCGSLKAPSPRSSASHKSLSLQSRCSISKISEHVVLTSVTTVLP
OX1R antag-2 = OX1R (HCRTR1) antagonists, primary screen, fluorescence, CHO/OX1R cells, Fluo-8 calcium, orexin A. Orexin/Hypocretin receptor type 1 (Homo sapiens), O43613. Fluo-8 calcium fluorescence. inhibition, % at 5 µM. 0.43% of 330,000 active. AID 434989, 2010;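 active = inhibition above its plate's threshold, mean inhibition of all tested compounds on the plate plus 3 SD, cut at about 37% in these data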
CHO parental Ca = ATP-evoked calcium signal inhibitors, parental CHO, primary screen, counter-screen for OX1R antagonist project, cell-based, fluorescence, Fluo-8 calcium dye; parental CHO-K1, ATP-induced calcium, Fluo-8 fluorescence; inhibition, % at 5.6 µM; 0.63% of 330,000 active; AID 463079, 2010;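 active = inhibition above that plate's mean sample inhibition plus 3 SD, cut at about 26% in these data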
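Test system: untransfected parental CHO cell line. Compound: one dose, 5.6 µM nominal. Detection: intracellular calcium via Fluo-8 no-wash fluorescent dye. Measure: % inhibition. Benchmarks: ATP-challenged DMSO wells low, unchallenged DMSO wells high.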
OX1R HTRF conf = OX1R (HCRTR1) antagonists, confirmation, cell-based, HTRF; 49% of 1,800 active; AID 492964, 2010; shares compounds with OX1R antag-1; OX1R-expressing cells, HTRF antagonist assay; inhibition, % at 6.6 µM; in the data active = inhibition above about 55%;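 note: CHO cells expressing OX1R stimulated with orexin A at about EC80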
CHO-K1 HTRF = signal inhibition in parental CHO-K1 cells, counter-screen for OX1R antagonist project, cell-based, HTRF. HTRF counterscreen. 48% of 1,800 active. AID 493232, 2011. inhibition, % at 6.6 µM. shares compounds with OX1R antag-1; in the data active = inhibition above about 17%
A number is an active result; n = inactive; x = no result shown. The list is not random: actives were taken first. Their share in the collection is about 3.9%.

SMILES | TAAR1 antagonist | TAAR1 agonist | OX1R antag-1 | OX1R antag-2 | CHO parental Ca | OX1R HTRF conf | CHO-K1 HTRF
COC(=O)[C@]1(Cc2ccccc2)N[C@H](CN(C)C(=O)c2ccc(F)cc2)[C@@H]2C(=O)N(C)C(=O)[C@@H]21 | n | n | n | n | n | x | x
Cc1cccc(-n2c3nc(=O)[nH]c(=O)c-3cc3cc([N+](=O)[O-])ccc32)c1 | n | n | 77 | n | n | 68 | 66
CCOC(=O)N1CCN(S(=O)(=O)c2ccc(NC(C)=O)cc2)CC1 | n | n | n | n | n | x | x
O=C(NCC[C@@H]1CC[C@@H](NS(=O)(=O)Cc2ccccc2)[C@@H](CO)O1)C1CC1 | n | n | x | x | x | x | x
Cc1noc(/C=C/c2cccnc2)c1[N+](=O)[O-] | n | n | 79 | n | n | 68 | 84
CCc1cc2c(nc1CC)CCCN2S(=O)(=O)c1ccccc1 | n | n | x | x | x | x | x
Cc1csc(NC(=O)c2cnc3ccccc3n2)n1 | n | n | 113 | n | n | n | 48
O=C(O)c1cccc2c1C(=O)c1ccccc1C2=O | n | n | 85 | n | n | 64 | 110
O=c1[nH][nH]c2c1[C@H](C1CCCC1)O[C@H](CCc1ccccc1)C2 | n | n | x | x | x | x | x
CCc1nnc(N/N=C/c2ccccc2Cl)n1N | n | n | 96 | n | n | n | n
Cc1ccnc(NC(=O)c2ccc([N+](=O)[O-])o2)c1 | n | n | 94.0 | n | n | n | 68.2
CCSc1ccc([C@@H]2[C@H]3C(=O)N(CC)C(=O)[C@H]3[C@]3(C(=O)OC)CCCCN23)cc1OC | x | x | 84 | n | n | 76 | n
O=[N+]([O-])c1ccc(-c2nc3ccc([N+](=O)[O-])cc3[nH]2)cc1 | n | n | n | n | n | x | x
COc1ccc(NC(=O)c2sc3nc(C)nc(N4CCN(c5ccccn5)CC4)c3c2C)cc1Cl | n | n | n | n | n | x | x
O=C(C(=O)N1CCC(CNS(=O)(=O)c2cccc(C(F)(F)F)c2)CC1)c1cc2ccccc2o1 | n | n | x | x | x | x | x
Cn1c(=O)n(C)c2cc(/C=C3/SC(=O)N(CC(=O)N4CCOCC4)C3=O)ccc21 | n | n | 83 | n | n | n | 54
Cc1ccc(S(=O)(=O)N(CC(=O)N2CCc3ccccc3C2)c2ccc(Cl)c(Cl)c2)cc1 | n | n | n | n | n | x | x
CCN(CC)c1ccc(NC(=O)c2ccc3c(c2)c(C)c(C)n3C)cc1 | n | n | 78 | n | n | n | n
CCOC(=O)c1c2c3c(cccc3n(C)c1=O)C(=O)c1ccccc1-2 | n | n | n | n | n | x | x
CCOc1cccc(-c2c(C(=O)N/N=C(\C)c3ccncc3)nnn2-c2nonc2N)c1 | n | n | n | n | n | x | x
Cn1c(O)c(N=NC(=O)c2ccco2)c2ccccc21 | n | n | 166 | n | n | 83 | 53
NC(=O)CSc1nnc(-c2ccc(S(=O)(=O)N3CCCCC3)cc2)n1-c1ccccc1 | n | n | n | n | n | x | x
CCC(NC(=O)c1ccc([N+](=O)[O-])cc1[N+](=O)[O-])c1ccccc1 (stereo not given) | n | n | 114 | n | n | 55 | 50
Cc1sc2ncnc(N3CCC(C(=O)NNC(=O)c4ccccc4Cl)CC3)c2c1C | n | n | n | n | n | x | x
CCN1CCN(CCCNC(=O)c2cc3cc4ccc(OC)cc4nc3o2)CC1 | x | x | 104 | n | n | n | 41
SMILES | TAAR1 antagonist | TAAR1 agonist | OX1R antag-1 | OX1R antag-2 | CHO parental Ca | OX1R HTRF conf | CHO-K1 HTRF
OCCCNc1nc(-c2ccc(Cl)cc2)nnc1-c1ccc(Br)cc1 | n | n | n | n | n | x | x
Cc1cc(N(C)C)ccc1N=Nc1ccc2ncccc2c1 | n | n | 83.0 | n | n | 74.6 | n
Cc1cc[n+](C2=C([O-])c3ccccc3C(=O)/C2=N\S(=O)(=O)c2cccs2)cc1C | n | n | 106.2 | n | n | n | 24.7
CNc1c(C(=O)O)ccc2c1C(=O)c1ccccc1C2=O | n | n | 111 | n | n | 62 | 86
O=C1CCCN1CCCNS(=O)(=O)c1cccs1 | n | n | n | n | n | x | x
CCOC(=O)CSc1nnc(CCCCCN2C(=O)c3cccc4cccc(c34)C2=O)o1 | n | n | n | n | n | x | x
CCCn1c(SCC(=O)NCc2ccc(OC)cc2)n[nH]c1=O | n | n | n | n | n | x | x
Nc1ccc(-c2nc3ccc(N)cc3[nH]2)cc1 | n | n | n | n | n | x | x
CCN1C(=O)c2ccc(C(=O)Nc3nccs3)cc2C1=O | n | n | 90 | n | n | n | 29
O=C(C1CCCN(S(=O)(=O)c2cccnc2)C1)N1CCN(c2ccccn2)CC1 (stereo not given) | n | n | n | n | n | x | x
CCCCC[n+]1ccn(C2=C([O-])c3ccccc3C(=O)/C2=N\S(=O)(=O)c2ccccc2)c1 | n | n | 100 | n | n | n | 52
Cc1ccc(S(=O)(=O)c2cc3c(=O)n4cccc(C)c4nc3n(Cc3ccncc3)c2=N)cc1 | x | x | n | n | n | x | x
O=C(COc1ccccc1Cl)Nc1ccc(S(=O)(=O)N2CCOCC2)cc1 | n | n | n | n | n | x | x
Cc1ccc2cc3cc(C(=O)NCCN4CCOCC4)oc3nc2c1 | n | n | 117 | n | n | n | 38
CCCC[n+]1ccn(C2=C([O-])c3ccccc3C(=O)/C2=N\S(=O)(=O)c2ccccc2)c1 | n | n | 165 | n | n | n | 94
COc1ccc(CCNC(=O)c2cc3c(=O)n4ccccc4nc3n(CC3CCCO3)c2=N)cc1OC (stereo not given) | n | n | 82.2 | n | n | 60.1 | 77.0
CCOC(=O)C(=O)N=Nc1c(O)n(C)c2ccccc12 | n | n | 183 | n | n | n | 75
Cc1ccccc1-c1cc2nc(NCCN3CCNC3=O)n(C)c(=O)c2s1 | n | n | x | x | x | x | x
O=C(/C=C(\Nc1cc(Cl)c(F)c(Cl)c1)c1ccccc1)c1ccccc1 | n | n | x | x | x | x | x
CC(C)[n+]1ccn(C2=C([O-])c3ccccc3C(=O)/C2=N\S(=O)(=O)c2ccccc2)c1 | n | n | 77 | n | n | 69 | 96
Cc1ccc(C(C)C)c(OCC(=O)c2c(O)c3ccccc3oc2=O)c1 | n | n | 82 | n | n | n | n
CCCCN1C(C(=O)Nc2ncccn2)=C(O)c2ccccc2S1(=O)=O | n | n | n | n | n | x | x
Cc1c(Cl)c([N+](=O)[O-])nn1CCCC(=O)N(Cc1ccccc1)Cc1ccccc1 | n | n | 84 | n | n | 85 | n
C#CCOCCOCCOCCNc1nc(N2CCN(C(=O)CCCCCCCCCCNC(=O)[C@H](CCCCN)n3cc(CCO)nn3)CC2)nc(N2CCN(C(=O)CCCCCCCCCCNC(=O)[C@H](CCCN=C(N)N)n3cc(C[C@@H](C)CC)nn3)CC2)n1 | x | x | n | n | n | x | x
COCCCn1c(=N)c(C(=O)NCC2CCCO2)cc2c(=O)n3ccccc3nc21 (stereo not given) | n | n | 93.3 | n | n | n | 65.3
N=c1c(C(=O)NCCc2ccccc2)cc2c(=O)n3ccccc3nc2n1CC1CCCO1 (stereo not given) | n | n | 88.4 | n | n | 82.5 | 61.6
O=C(NC1CCCC1)c1cc2c(=O)n3ccccc3nc2s1 | n | n | n | n | n | x | x
CCN(CC(=O)Nc1ccccc1C(F)(F)F)CC(=O)c1[nH]c(C)c(C(C)=O)c1C | n | n | x | x | x | x | x

Source: PubChem (The Scripps Research Institute Molecular Screening Center)
